TLR4-MyD88 BLA = inhibitors of TLR4-MyD88 association in cells, primary screen, cell-based, HeLa CL3-4, BLA complementation, FRET ratio | Toll-like receptor 4 (Homo sapiens) + Myeloid differentiation primary response protein … | HeLa CL3-4 TLR4/MyD88 BLA complementation | inhibition, % at 8.4 µM | 0.18% of 200,000 active | AID 861, 2007; in the data active means inhibition above about 25%;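 further: 0% = vehicle and 100% = reference inhibitor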
NOD2 RIPK2 PPI = NOD2-RIPK2 binding disruptors in cells, primary screen, fluorescence, CHO cells, BLA complementation. Receptor-interacting serine/threonine-protein kinase 2 (Homo sapiens), O43353. CCF4 ratio. 0.38% of 360,000 active. inhibition, % at 4.98 µM; in the data active means inhibition above about 21%;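 further: 0% = vehicle only and 100% = reference blocker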
MT1-MMP act inh = blockers of MT1-MMP proenzyme processing, primary screen, HT1080 RFP-PRO-GFP cells, GFP/RFP fluorescence. Matrix metalloproteinase-14 (Homo sapiens), P50281. GFP/RFP ratio fluorescence, overnight; percent of plate control window, DMSO zero. GFP/RFP ratio change, % at 20 µM. 0.061% of 360,000 active;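 active means GFP/RFP ratio change of at least 30% with cell ATP level not reduced by more than half and red fluorescence within 50% of control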
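Assay system: HT1080 RFP-PRO-GFP cells. Benchmarks: DMSO vehicle wells and RFP-L50D-GFP reporter cell wells. Times: overnight cell settling, then overnight compound exposure, 37 °C, 5% CO2. Compound: 20 µM single dose, 1% DMSO. Read-out basis: GFP/RFP fluorescence ratio.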
TLR9-MyD88 block = inhibitors of TLR9-MyD88 association in cells, primary screen, cell-based, CHO, BLA complementation, fluorescence; CCF4 FRET ratio; AID 504734, 2011; inhibition, % at 4.98 µM; Toll-like receptor 9 (Homo sapiens) + Myeloid differentiation primary response protein …; 0.21% of 340,000 active;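 active means inhibition above the mean over all tested compounds plus 3 SD, cut at about 21% in these data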;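 further: 0% = DMSO only wells and 100% = clavulanate BLA inhibitor control wells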
SKN-1 block = suppressors of acrylamide-induced Pgst-4::GFP reporter in worms, primary screen, SKN-1 inhibitor project, whole organism, uHTS, GFP/RFP fluorescence ratio, strain VP596. C. elegans VP596 Pgst-4::GFP/RFP ratio, 24 h. inhibition, % at 21.8 µM. 0.49% of 360,000 active;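 active means interference check ratio from 0.5 to 1.5 plus GFP to RFP signal ratio inhibition reaching or exceeding a fixed threshold, cut at about 30% in these data, passing the limit was not always enough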
MT1-MMP act val = MT1-MMP activation inhibitors, hit retest, confirmation, single concentration, fluorescence, HT1080 RFP-PRO-GFP cells; shares compounds with MT1-MMP act inh; GFP and RFP fluorescence ratio, overnight; inhibition, % at 20 µM; 10% of 200 active; AID 652235, 2013;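 active means inhibition of at least 50% in the primary cell screen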
An asterisk follows results filed as active; . = no result shown. Only some compounds are listed: those with a hit (about 0.99% of all), similar ones and a draw of the others.

SMILES	TLR4-MyD88 BLA	NOD2 RIPK2 PPI	MT1-MMP act inh	TLR9-MyD88 block	SKN-1 block	MT1-MMP act val
COC(=O)C1=C(C(=O)OC)SC(=C2C(=S)C(C)(C)N(C(=O)C(C)C)c3ccccc32)S1	3.2	-5.4	31.0*	1.0	9.3	24.6
Cc1cc(N(CCO)CCO)ccc1N=Nc1cc(F)ccc1F	8.3	-7.3	33.0*	7.8	29.4	39.0
Cc1cc2cc(CNC(=O)Cc3ccc([N+](=O)[O-])cc3)ccc2n1C	14.9	5.1	41.6*	2.0	39.3*	3.1
Cc1ccsc1-c1cc2nc(Nc3ccc(F)cc3)n(C)c(=O)c2s1	.	-13.0	-5.1	.	2.1	.
CC/C(=N\Nc1ccc([N+](=O)[O-])cc1[N+](=O)[O-])c1ccc(O)cc1	.	-1.2	35.3*	-0.9	18.8	27.1
COc1cc(C(=O)Nc2ccc(O)cc2C(=O)O)ccc1OC(C)=O	8.8	-15.5	36.9*	-4.2	7.9	2.2
CCc1nnc(NS(=O)(=O)c2ccc(NCc3cc(Cl)ccc3O)cc2)s1	.	-2.5	2.9	-15.7	7.4	.
COc1ccc(OCC(=O)NNc2c3ccccc3nc3ccccc23)cc1	5.9	-17.7	35.5*	-6.2	-20.7	32.0
CC1=NN(c2ccccc2)C(=O)/C1=C/C=C/c1ccc(N(C)C)cc1	-11.7	-7.9	54.8*	-7.4	19.2	46.4
COc1ccccc1-n1cnnc1SC(C)C(=O)NCC1CCCO1 (stereo not drawn)	.	-3.2	1.7	3.2	1.3	.
Cc1ccc(C(=O)CC(=O)c2ccccc2C)c(O)c1	.	4.4	-1.5	-7.7	-6.7	.
COc1cc(OC)cc(C(=O)Nc2ccc(-c3nc4ccccc4o3)cc2)c1	-9.5	-14.7	30.5*	3.4	-0.7	17.1
COc1cc(N(C)C)ccc1C=c1c2ccccc2n2c1cc(-c1ccccc1)[n+]2C	.	12.0	64.5*	2.1	68.5	64.7*
O=C(OCC1CCC=CO1)C1CCC=CO1 (stereo not drawn)	.	-13.6	-7.8	-0.7	18.4	.
CCN1/C(=C\C=C2\C(=O)N(c3ccccc3)C(=S)N2C)Sc2ccccc21	-7.8	-14.7	38.7*	16.5	64.4	28.9
Cc1ccc(C)c(S(=O)(=O)N2CCN(C(=O)C3CCN(c4ncnc5sc(C)c(C)c45)CC3)CC2)c1	.	-7.0	-3.8	-6.9	10.9	.
Cc1cc2cc(CNC(=O)C3CCCC3)ccc2n1C	.	1.2	34.6*	2.2	52.8	-4.7
Cc1ccc(N(CC(=O)NC2CCCCC2)C(=O)CNC(=O)c2ccco2)cc1F	.	-3.6	0.7	-8.0	5.8	.
O=C(CSC(=S)N1CCCCC1)Nc1ncc2c(n1)CCCC2=O	.	-5.7	-5.1	-0.7	-12.8	.
COc1ccc(CNC(=O)c2ccc(CS(=O)(=O)c3ccc(Br)cc3)o2)cc1	.	0.5	0.2	-1.3	6.0	.
O=C1c2cccc(Cl)c2C(=O)c2c1cccc2N1CCCC1	13.6	-2.3	46.1*	1.6	50.2	16.2
CCc1ccc(C(=O)NNC(=S)Nc2ccc(S(N)(=O)=O)cc2)s1	7.6	8.9	1.4	4.4	-2.6	.
O=C(NNc1c2ccccc2nc2ccccc12)c1ccccc1O	-7.3	1.0	31.5*	-3.3	9.4	39.5
COc1ccc(NC(=O)c2cccs2)cc1NC(=O)c1ccco1	-4.3	-2.6	11.5	1.7	-1.9	.
CN1C(=O)/C(=C\c2cc(N=Nc3ccccc3)ccc2O)SC1=S	5.1	-11.3	31.9*	3.1	3.9	82.9*
SMILES	TLR4-MyD88 BLA	NOD2 RIPK2 PPI	MT1-MMP act inh	TLR9-MyD88 block	SKN-1 block	MT1-MMP act val
COc1ccc(C)cc1S(=O)(=O)NC(C)c1cnn(-c2ccccn2)c1C (stereo not drawn)	.	2.8	-2.1	2.4	7.7	.
Clc1ccc(N2CCN(c3cnc4ccccc4n3)CC2)cc1	0.0	-20.4	1.2	-9.7	33.0	.
O=C(NCc1ccccc1)C(c1ccc(-c2ccccc2)cc1)n1c(=O)c(-c2ccco2)nc2ccccc21 (stereo not drawn)	.	-9.7	-0.1	.	14.1	.
COc1ccccc1NC(=O)Cn1ncc2c1-c1ccccc1OC2	-12.6	-7.8	0.4	-7.0	3.8	.
O=c1[nH]nc(CNc2ccc(O)cc2)c2ccccc12	-0.8	-8.9	49.3*	-2.9	33.1	-2.0
O=c1[nH]c2cc3c(cc2cc1CN(CCc1ccccc1)Cc1nnnn1CC1CCCO1)OCO3 (stereo not drawn)	-9.1	10.2	-3.9	4.6	14.8	.
Cc1cc2ccccc2n1CCNC(=O)C(C)Oc1ccccc1 (stereo not drawn)	2.2	7.1	37.9*	11.2	36.1	4.7
CC(=O)c1cccc(S(=O)(=O)N2CCC(C(=O)NC3CCCC3)CC2)c1	.	-12.6	39.7*	-4.6	3.9	1.1
O=C(C(=O)N1CCN(C/C=C/c2ccccc2)CC1)c1ccccc1	.	-2.7	2.1	.	-8.4	.
COCCN(CC(=O)Nc1cccc(C)c1C)C(=O)c1oc2ccccc2c1C	.	0.9	-2.0	-8.9	2.1	.
CCC(/C=C1\Oc2ccc(OC)cc2N1C)=C\c1sc2ccccc2[n+]1CCCS(=O)(=O)[O-]	.	-7.2	35.3*	6.2	78.7	-110.1
